Test [1] can be described thus: Selectivity ratio, ratio of IC50 for rat liver MAO-A/MAO-B to IC50 for human recombinant VAP-1.
Test [2] addresses T1, Amine oxidase [copper-containing] 3 (Homo sapiens, UniProt Q16853).
T1 sequence (Q16853 whole entry): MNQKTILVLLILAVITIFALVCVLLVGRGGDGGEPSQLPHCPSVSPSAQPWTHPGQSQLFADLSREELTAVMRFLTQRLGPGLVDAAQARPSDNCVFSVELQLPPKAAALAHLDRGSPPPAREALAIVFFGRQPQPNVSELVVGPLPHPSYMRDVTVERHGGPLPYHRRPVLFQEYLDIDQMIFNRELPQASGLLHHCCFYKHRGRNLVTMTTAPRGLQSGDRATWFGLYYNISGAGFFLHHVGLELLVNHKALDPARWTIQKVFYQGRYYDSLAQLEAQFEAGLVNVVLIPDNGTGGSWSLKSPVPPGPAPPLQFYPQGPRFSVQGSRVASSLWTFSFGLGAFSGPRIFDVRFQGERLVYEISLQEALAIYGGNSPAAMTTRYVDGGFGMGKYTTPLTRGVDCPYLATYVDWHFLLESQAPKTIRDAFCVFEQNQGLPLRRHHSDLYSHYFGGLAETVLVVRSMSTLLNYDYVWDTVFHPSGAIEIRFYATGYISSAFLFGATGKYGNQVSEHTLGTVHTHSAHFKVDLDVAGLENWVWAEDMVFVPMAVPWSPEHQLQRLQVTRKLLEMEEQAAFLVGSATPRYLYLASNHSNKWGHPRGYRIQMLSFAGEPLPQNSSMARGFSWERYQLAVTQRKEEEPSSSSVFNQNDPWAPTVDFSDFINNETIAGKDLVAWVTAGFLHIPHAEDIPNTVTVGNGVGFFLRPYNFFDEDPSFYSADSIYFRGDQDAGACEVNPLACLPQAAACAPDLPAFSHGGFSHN
Briefly: Inhibition of human recombinant VAP-1 expressed in CHO cells after 30 mins by coupled colorimetric method. The test is classed as cell-based. Put shortly:
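Enzyme source: clarified lysate of CHO cells stably transfected with full-length human VAP-1 cDNA. The lysate was made in 150 mM NaCl, 10 mM Tris pH 7.2, 1.5 mM MgCl2 and 1% NP40 at 4 °C overnight. Reaction started with 1 mM benzylamine, 1 h at 37 °C, A490 read. IC50 given as mean ± SEM of 2–4 experiments.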

A further test concerns the target T2, Monoamine oxidase (Rattus norvegicus, UniProt P19643+P21396).
T2 sequence (P19643 whole entry): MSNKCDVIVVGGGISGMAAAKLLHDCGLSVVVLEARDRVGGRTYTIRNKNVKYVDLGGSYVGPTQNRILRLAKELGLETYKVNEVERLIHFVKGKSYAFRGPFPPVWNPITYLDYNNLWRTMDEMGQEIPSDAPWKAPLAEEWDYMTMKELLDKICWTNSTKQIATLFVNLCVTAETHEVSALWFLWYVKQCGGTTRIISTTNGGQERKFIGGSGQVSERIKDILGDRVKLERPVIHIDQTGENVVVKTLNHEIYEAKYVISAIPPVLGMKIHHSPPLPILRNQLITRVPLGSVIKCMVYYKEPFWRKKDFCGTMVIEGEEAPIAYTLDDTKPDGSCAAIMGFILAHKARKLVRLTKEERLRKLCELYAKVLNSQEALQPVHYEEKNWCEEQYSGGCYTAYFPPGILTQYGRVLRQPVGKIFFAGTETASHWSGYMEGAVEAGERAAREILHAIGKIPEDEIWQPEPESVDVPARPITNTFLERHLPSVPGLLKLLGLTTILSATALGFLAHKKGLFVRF
T2 sequence (P21396 whole entry): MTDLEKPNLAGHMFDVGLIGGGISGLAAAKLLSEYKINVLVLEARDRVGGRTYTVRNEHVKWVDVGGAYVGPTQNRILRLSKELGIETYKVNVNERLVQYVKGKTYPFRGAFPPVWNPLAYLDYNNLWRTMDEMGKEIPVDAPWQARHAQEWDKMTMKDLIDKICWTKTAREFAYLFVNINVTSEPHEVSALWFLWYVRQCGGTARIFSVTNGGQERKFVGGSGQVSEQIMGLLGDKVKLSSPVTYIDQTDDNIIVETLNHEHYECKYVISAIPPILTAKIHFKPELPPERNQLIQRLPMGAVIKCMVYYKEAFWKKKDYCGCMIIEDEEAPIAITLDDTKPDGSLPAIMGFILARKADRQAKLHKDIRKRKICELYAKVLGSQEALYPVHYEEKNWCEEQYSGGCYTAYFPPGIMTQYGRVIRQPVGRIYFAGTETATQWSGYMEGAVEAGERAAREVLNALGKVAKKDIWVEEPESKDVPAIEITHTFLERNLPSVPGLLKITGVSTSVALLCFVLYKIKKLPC
The test can be described thus: Inhibition of rat liver MAO-A/MAO-B after 30 mins by coupled colorimetric method. A digest of the protocol: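 Enzyme source: mitochondrial fraction from rat liver (MAO A plus MAO B), homogenized in 0.1 M phosphate pH 7.4 and isolated by differential centrifugation. Coupled HRP/4-aminoantipyrine colorimetric assay with 1 mM vanillic acid as chromogen. Inhibitor (1 nM–50 µM) was preincubated 30 min at 37 °C, then tyramine added (0.5 mM final), 1 h at 37 °C, A490 read. IC50 given as mean ± SEM of 2–4 experiments.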

In general, IC50 refers to the concentration needed to halve the response being measured. Consider `NN[C@@H](c1ccccc1)[C@H](O)c1ccccc1` (relative stereo), for which the Ratio IC50 in test [1] amounted to 0.7. The IC50 in test [2] turned out to be 50 µM; at Monoamine oxidase, 34 µM.
For `CN(N)[C@H](c1ccccc1)[C@@H](O)c1ccccc1` the same measures were 320, 0.33 µM and 105 µM.
In the same order, the values of `NNC[C@@H](O)c1ccccc1` are 65, 0.15 µM and 9.8 µM.
`NNC[C@H](O)c1ccccc1`: in test [1], the Ratio IC50 is 250. Also, the IC50 in test [2] turned out to be 0.04 µM; on Monoamine oxidase it was 9.9 µM.
For `CCCC(NN)C(O)c1ccccc1` (mixture of isomers) the same measures were 9, 1.2 µM and 11 µM.
For `CN(N)[C@H](c1ccccc1)[C@H](O)c1ccccc1` the same measures were 90, 1.06 µM and 99 µM.
In the same order, the values of `CN(N)[C@@H](c1ccccc1)[C@@H](O)c1ccccc1` are 72, 1.18 µM and 85 µM.
On to `CN(N)[C@@H](c1ccccc1)[C@H](O)c1ccccc1`, for which, in test [1], the Ratio IC50 came out at 250. In addition, the results for the IC50 (in test [2]; against Monoamine oxidase) were 0.28 µM and 70 µM, respectively.
